According to ChEMBL document CHEMBL5338774, “Quinazoline-2-Carboxamides as Selective PET Radiotracers for Matrix Metalloproteinase-13 Imaging in Atherosclerosis” (J Med Chem, 2023):

Experiments:
Collagenase 3 = Collagenase 3 (Homo sapiens, UniProt P45452); experiment: Inhibition of human recombinant MMP-13 using Mca-Lys-Pro-Leu-GlyLeu-Dpa-Ala-Arg-NH2 as substrate preincubated for 30 mins followed by substrate addition by fluorescence based analysis
[1] = molecular target: Matrix metalloproteinase-9 (Homo sapiens, UniProt P14780); experiment: Inhibition of human recombinant MMP-9 incubated for 30 mins by fluorescence based analysis
Matrix metalloproteinase-9, sequence (P14780 whole entry): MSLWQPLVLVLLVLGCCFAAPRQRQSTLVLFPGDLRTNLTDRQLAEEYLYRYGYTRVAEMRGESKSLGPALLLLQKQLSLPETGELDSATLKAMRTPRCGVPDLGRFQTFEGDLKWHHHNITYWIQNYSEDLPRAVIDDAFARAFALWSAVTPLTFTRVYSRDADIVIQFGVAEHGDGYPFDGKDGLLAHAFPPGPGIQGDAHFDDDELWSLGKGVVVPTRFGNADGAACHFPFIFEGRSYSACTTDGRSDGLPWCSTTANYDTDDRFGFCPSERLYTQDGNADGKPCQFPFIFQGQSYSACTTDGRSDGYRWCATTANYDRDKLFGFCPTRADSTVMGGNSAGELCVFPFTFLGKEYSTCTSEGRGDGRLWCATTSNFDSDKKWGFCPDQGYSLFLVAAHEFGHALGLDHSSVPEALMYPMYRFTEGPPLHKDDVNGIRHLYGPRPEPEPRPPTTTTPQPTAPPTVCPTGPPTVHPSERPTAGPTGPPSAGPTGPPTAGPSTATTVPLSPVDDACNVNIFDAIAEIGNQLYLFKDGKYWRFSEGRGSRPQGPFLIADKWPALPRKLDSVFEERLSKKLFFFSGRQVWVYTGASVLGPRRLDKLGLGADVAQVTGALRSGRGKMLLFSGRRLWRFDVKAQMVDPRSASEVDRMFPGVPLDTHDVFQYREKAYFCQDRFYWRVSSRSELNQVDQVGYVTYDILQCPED

[2] = molecular target: 72 kDa type IV collagenase (Homo sapiens, UniProt P08253); experiment: Inhibition of human recombinant MMP-2 incubated for 30 mins by fluorescence based analysis
72 kDa type IV collagenase, sequence (P08253 whole entry): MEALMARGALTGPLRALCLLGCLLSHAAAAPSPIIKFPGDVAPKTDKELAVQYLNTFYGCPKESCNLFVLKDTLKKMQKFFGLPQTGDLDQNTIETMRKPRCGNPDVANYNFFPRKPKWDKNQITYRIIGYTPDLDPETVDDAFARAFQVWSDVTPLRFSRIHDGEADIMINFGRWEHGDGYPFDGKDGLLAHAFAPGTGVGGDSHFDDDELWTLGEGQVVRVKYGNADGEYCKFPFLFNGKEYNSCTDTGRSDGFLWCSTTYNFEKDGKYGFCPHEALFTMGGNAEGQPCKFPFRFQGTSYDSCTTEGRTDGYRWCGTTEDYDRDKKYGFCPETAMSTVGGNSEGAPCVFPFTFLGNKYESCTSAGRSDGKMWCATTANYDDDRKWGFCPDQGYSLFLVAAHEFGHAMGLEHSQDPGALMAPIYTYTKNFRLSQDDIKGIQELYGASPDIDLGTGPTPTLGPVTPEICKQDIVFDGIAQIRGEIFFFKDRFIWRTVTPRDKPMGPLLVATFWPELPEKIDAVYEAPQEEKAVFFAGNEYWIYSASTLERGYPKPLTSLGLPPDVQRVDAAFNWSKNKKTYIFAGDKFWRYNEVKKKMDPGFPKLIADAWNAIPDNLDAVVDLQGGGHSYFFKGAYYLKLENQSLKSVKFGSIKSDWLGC

Interstitial collagenase = molecular target: T1, Interstitial collagenase (Homo sapiens, UniProt P03956); experiment: Inhibition of human recombinant MMP-1 incubated for 30 mins by fluorescence based analysis
T1 sequence (P03956 whole entry): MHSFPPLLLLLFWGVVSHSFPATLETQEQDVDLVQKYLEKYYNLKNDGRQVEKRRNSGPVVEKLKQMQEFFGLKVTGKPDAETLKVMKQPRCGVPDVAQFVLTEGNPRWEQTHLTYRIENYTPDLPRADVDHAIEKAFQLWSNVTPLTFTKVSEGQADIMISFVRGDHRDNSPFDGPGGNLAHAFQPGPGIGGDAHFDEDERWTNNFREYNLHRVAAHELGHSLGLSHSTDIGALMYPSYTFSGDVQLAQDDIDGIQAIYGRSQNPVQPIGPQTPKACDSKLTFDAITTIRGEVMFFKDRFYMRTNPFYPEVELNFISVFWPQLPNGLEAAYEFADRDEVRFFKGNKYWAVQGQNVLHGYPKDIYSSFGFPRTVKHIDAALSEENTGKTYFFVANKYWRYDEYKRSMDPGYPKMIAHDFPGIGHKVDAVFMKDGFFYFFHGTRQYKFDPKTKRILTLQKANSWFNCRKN

Stromelysin-2 = Stromelysin-2 (Homo sapiens, UniProt P09238); experiment: Inhibition of human recombinant MMP-10 using […]-Pro-Lys-Pro-Val-Glu-Nval-Trp-Arg-Lys(Dnp)-NH2 as substrate preincubated for 30 mins followed by substrate addition by fluorescence based analysis
Stromelysin-2, sequence (P09238 whole entry): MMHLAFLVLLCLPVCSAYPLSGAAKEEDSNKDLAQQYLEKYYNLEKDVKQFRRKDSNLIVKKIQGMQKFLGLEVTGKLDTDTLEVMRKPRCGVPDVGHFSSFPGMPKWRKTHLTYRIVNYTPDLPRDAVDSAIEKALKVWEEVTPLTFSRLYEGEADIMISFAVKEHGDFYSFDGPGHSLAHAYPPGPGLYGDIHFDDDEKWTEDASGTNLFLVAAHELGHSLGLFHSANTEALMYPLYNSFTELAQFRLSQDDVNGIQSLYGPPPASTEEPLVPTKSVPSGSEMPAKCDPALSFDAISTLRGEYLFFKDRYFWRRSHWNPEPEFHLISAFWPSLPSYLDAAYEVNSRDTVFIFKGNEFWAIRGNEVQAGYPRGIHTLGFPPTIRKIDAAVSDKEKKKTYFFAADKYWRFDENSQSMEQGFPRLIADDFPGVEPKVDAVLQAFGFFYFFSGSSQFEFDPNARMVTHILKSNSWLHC

Neutrophil collagenase = Neutrophil collagenase (Homo sapiens, UniProt P22894); experiment: Inhibition of human recombinant MMP-8 incubated for 30 mins by fluorescence based analysis
Neutrophil collagenase, sequence (P22894 whole entry): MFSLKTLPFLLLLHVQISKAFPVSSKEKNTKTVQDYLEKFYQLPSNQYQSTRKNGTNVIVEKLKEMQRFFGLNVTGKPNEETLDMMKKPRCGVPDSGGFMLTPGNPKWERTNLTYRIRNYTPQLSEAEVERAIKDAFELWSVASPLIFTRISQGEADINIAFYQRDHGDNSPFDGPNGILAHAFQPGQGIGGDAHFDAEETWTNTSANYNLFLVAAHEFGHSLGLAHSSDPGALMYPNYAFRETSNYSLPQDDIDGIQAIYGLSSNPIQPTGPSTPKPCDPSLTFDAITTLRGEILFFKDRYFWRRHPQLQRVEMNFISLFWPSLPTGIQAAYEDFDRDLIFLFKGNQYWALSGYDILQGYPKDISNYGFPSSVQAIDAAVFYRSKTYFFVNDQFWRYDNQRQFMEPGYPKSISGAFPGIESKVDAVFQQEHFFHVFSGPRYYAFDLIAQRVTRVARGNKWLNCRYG

[3] = Drug distribution in western atherogenic diet fed ApoE-/- mouse intestine at […], iv administered as bolus injection measured for 30 mins by gamma counter analysis; format: ADME, organism-based; details: in vivo, 0.5 h
Method in brief: (§1)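 Diet-fed male ApoE-/- mice (39 ± 5 g, n = 4-6) under 2% isoflurane received radiotracer (~7.5 MBq, 100-200 µL) IV by tail-vein bolus over 30 s. After 30 min, blood was taken by cardiac puncture, then PBS/formalin perfusion and organ dissection. Uptake is decay-corrected %ID normalized to tissue mass (%ID/g).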

[4] = Drug distribution in western atherogenic diet fed ApoE-/- mouse muscle tissue at […], iv administered as bolus injection measured for 30 mins by gamma counter analysis; format: ADME, organism-based; details: in vivo, 0.5 h; method in brief: as §1
[5] = Drug distribution in western atherogenic diet fed ApoE-/- mouse spleen at […], iv administered as bolus injection measured for 30 mins by gamma counter analysis; format: ADME, organism-based; details: in vivo, 0.5 h; method in brief: as §1
[6] = Drug distribution in western atherogenic diet fed ApoE-/- mouse pancreas at […], iv administered as bolus injection measured for 30 mins by gamma counter analysis; format: ADME, organism-based; details: in vivo, 0.5 h; method in brief: as §1
[7] = Drug distribution in western atherogenic diet fed ApoE-/- mouse blood assessed as compound remaining at […], iv administered as bolus injection measured for 30 mins by gamma counter analysis; format: ADME, organism-based; details: in vivo, 0.5 h; method in brief: as §1
[8] = Octanol/PBS distribution coefficient, logD of compound at pH 7.4 incubated for 10 mins under shaking condition by gamma counter analysis; format: physicochemical
Method in brief: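 Radiotracer partitioning between 1-octanol and 1× PBS at pH 7.4. Mean ± standard error of two independent experiments, each in quadruplicate.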

[9] = Drug distribution in western atherogenic diet fed ApoE-/- mouse lung at […], iv administered as bolus injection measured for 30 mins by gamma counter analysis; format: ADME, organism-based; details: in vivo, 0.5 h; method in brief: as §1
[10] = Drug distribution in western atherogenic diet fed ApoE-/- mouse aortic plaques at […], iv administered as bolus injection measured for 30 mins by Oil Red O staining based autoradiography; format: ADME, organism-based, Aorta; details: in vivo, 0.5 h
Method in brief: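 Male ApoE-/- mice were fed a western atherogenic diet from 8 weeks of age for 13-16 weeks. Radiotracer (~7.5 MBq) was given IV by tail-vein bolus over 30 s. Blocking: unlabelled tracer analogue (2.5 mg/kg; DMA/propylene glycol/PEG400/water) or WAY170523 (7.5 mg/kg; DMSO/PEG400/water), both IV 15 min before. At 30 min, perfused aortae were exposed to a phosphor screen for 10 half-lives (%ID·mm⁻²), with ORO staining.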

[11] = Drug distribution in western atherogenic diet fed ApoE-/- mouse bone at […], iv administered as bolus injection measured for 30 mins by gamma counter analysis; format: ADME, organism-based, Bone element; details: in vivo, 0.5 h; method in brief: as §1
[12] = Stability of compound in 10% EtOH/saline assessed as compound degradation measured upto 75 mins by analytical radio-HPLC analysis; format: physicochemical; details: buffer, 1.25 h
Method in brief: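 Radiotracer formulated in 10% EtOH/0.9% saline was held at room temperature up to 75 min. Samples were analysed by analytical radio-HPLC (C18, 0.1 M ammonium formate/ACN gradient, 1 mL·min⁻¹).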

[13] = Drug distribution in western atherogenic diet fed ApoE-/- mouse brain at […], iv administered as bolus injection measured for 30 mins by gamma counter analysis; format: ADME, organism-based; details: in vivo, 0.5 h; method in brief: as §1
[14] = Drug distribution in western atherogenic diet fed ApoE-/- mouse fat tissue at […], iv administered as bolus injection measured for 30 mins by gamma counter analysis; format: ADME, organism-based, Adipose tissue; details: in vivo, 0.5 h; method in brief: as §1
[15] = Drug distribution in western atherogenic diet fed ApoE-/- mouse kidney at […], iv administered as bolus injection measured for 60 mins by PET analysis; format: ADME, organism-based; details: in vivo, 1 h
Method in brief: (§2)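 A 10 min transmission scan preceded tail-vein IV bolus of radiotracer (~7.5 MBq, over 30 s) in diet-fed ApoE-/- mice. Dynamic whole-body PET ran for 60 min (4×15 s, 4×1 min, 11×5 min frames), corrected for attenuation and scatter, 3D-OSEM/MAP reconstruction. Volumetric organ ROIs gave %ID·cc⁻¹ time-activity curves; n = 2 per group.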

[16] = Drug distribution in western atherogenic diet fed ApoE-/- mouse myocardium assessed as compound remaining at […], iv administered as bolus injection measured for 30 mins by gamma counter analysis; format: ADME, organism-based; details: in vivo, 0.5 h; method in brief: as §1
[17] = Drug distribution in western atherogenic diet fed ApoE-/- mouse urinary bladder at […], iv administered as bolus injection measured for 60 mins by PET analysis; format: ADME, organism-based; details: in vivo, 1 h; method in brief: as §2
[18] = Drug distribution in western atherogenic diet fed ApoE-/- mouse myocardium assessed as myocardial retention at […], iv administered as bolus injection measured for 60 mins by PET analysis; format: ADME, organism-based; details: in vivo, 1 h; method in brief: as §2
[19] = Tmax in western atherogenic diet fed ApoE-/- mouse blood at […], iv administered as bolus injection measured for 60 mins by PET analysis; format: ADME, organism-based; details: in vivo, 1 h; method in brief: as §2
[20] = Drug distribution in western atherogenic diet fed ApoE-/- mouse stomach at […], iv administered as bolus injection measured for 30 mins by gamma counter analysis; format: ADME, organism-based; details: in vivo, 0.5 h; method in brief: as §1
[21] = Drug distribution in western atherogenic diet fed ApoE-/- mouse kidney at […], iv administered as bolus injection measured for 30 mins by gamma counter analysis; format: ADME, organism-based; details: in vivo, 0.5 h; method in brief: as §1
[22] = Drug distribution in western atherogenic diet fed ApoE-/- mouse liver at […], iv administered as bolus injection measured for 60 mins by PET analysis; format: ADME, organism-based; details: in vivo, 1 h; method in brief: as §2
[23] = Drug distribution in western atherogenic diet fed ApoE-/- mouse liver at […], iv administered as bolus injection measured for 30 mins by gamma counter analysis; format: ADME, organism-based; details: in vivo, 0.5 h; method in brief: as §1
[24] = Stability in western atherogenic diet fed ApoE-/- mouse plasma assessed as intact compound level at ~75 MBq, iv administered as bolus injection and measured after 30 mins by gamma counter analysis; format: ADME, organism-based; details: read-out: Stability
Method in brief: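 Blood was drawn by cardiac puncture into K₂EDTA tubes 30 min after IV radiotracer in diet-fed ApoE-/- mice. Optional IV pretreatment 15 min before: unlabelled analogue 2.5 mg/kg or WAY170523 7.5 mg/kg. Pooled protein-free plasma was spiked with standard and run on radio-HPLC (C18, ammonium formate/ACN). Fractions were collected each minute and gamma-counted to give the parent fraction.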

[25] = Drug distribution in western atherogenic diet fed ApoE-/- mouse intestine at […], iv administered as bolus injection measured for 60 mins by PET analysis; format: ADME, organism-based; details: in vivo, 1 h; method in brief: as §2

Structure (SMILES): Cc1cc(CNC(=O)c2nc3ccc(F)c(OCCc4ccc(C(=O)O)cc4)c3c(=O)[nH]2)ccc1F
- IC50 (Collagenase 3): 1.2 nM
- IC50 [1]: > 10000 nM
- IC50 [2]: > 10000 nM
- IC50 (Interstitial collagenase): > 10000 nM
- IC50 (Stromelysin-2): 2500 nM
- IC50 (Neutrophil collagenase): 1700 nM

Structure (SMILES): Cc1cc(CNC(=O)c2nc3ccc(F)c(F)c3c(=O)[nH]2)ccc1F
- IC50 (Collagenase 3): 106 nM

Structure (SMILES): O=C(NCc1cccc(O)c1)c1nc2ccc(F)c(F)c2c(=O)[nH]1
- IC50 (Collagenase 3): 149 nM

Structure (SMILES): O=C(O)c1ccc(CCOc2c(F)ccc3nc(C(=O)NCc4cccc(O)c4)[nH]c(=O)c23)cc1
- IC50 (Collagenase 3): 1.3 nM
- IC50 [1]: > 10000 nM
- IC50 [2]: > 10000 nM
- IC50 (Interstitial collagenase): > 10000 nM
- IC50 (Stromelysin-2): 2800 nM
- IC50 (Neutrophil collagenase): 2100 nM

Structure (SMILES): [11CH3]Oc1cccc(CNC(=O)c2nc3ccc(F)c(OCCc4ccc(C(=O)O)cc4)c3c(=O)[nH]2)c1
- Drug uptake [3]: 53.05 % ID/g
- Drug uptake [4]: ~ 2 % ID/g
- Drug uptake [5]: 2.11 % ID/g
- Drug uptake [6]: ~ 2 % ID/g
- Drug uptake [7]: 0.49 % ID/g
- logD at 10 min [8]: 1.16
- Drug uptake [9]: ~ 2 % ID/g
- Drug uptake [10]: 52.97 %ID.m^-2
- Drug uptake [11]: ~ 2 % ID/g
- Stability [12]: Stable
- Drug uptake [13]: ~ 2 % ID/g
- Drug uptake [14]: ~ 2 % ID/g
- Drug uptake [15]: 21.01 %ID/cc
- Drug uptake [16]: ~ 1 % ID/g
- Drug uptake [17]: Not Active
- Drug uptake [18]: < 0.5 %ID/cc
- Tmax [19]: 37.5 s
- Drug uptake [20]: ~ 2 % ID/g
- Drug uptake [21]: 30.95 % ID/g
- Drug uptake [22]: 25.29 %ID/cc
- Drug uptake [23]: 7.29 % ID/g
- remaining at 0.5 h [24]: 86%
- Drug uptake [25]: Active

Structure (SMILES): COc1ccc(CNC(=O)c2nc3ccc(F)c(OCCF)c3c(=O)[nH]2)cc1
- IC50 (Collagenase 3): 127 nM

Structure (SMILES): Cc1cc(CNC(=O)c2cc(C(=O)NCc3ccc(OCCF)cc3)ncn2)ccc1F
- IC50 (Collagenase 3): 52 nM

Structure (SMILES): COc1cccc(CNC(=O)c2nc3ccc(F)c(F)c3c(=O)[nH]2)c1
- IC50 (Collagenase 3): 118 nM

Structure (SMILES): COc1cccc(CNC(=O)c2nc3ccc(F)c(OCCc4ccc(C(=O)O)cc4)c3c(=O)[nH]2)c1
- IC50 (Collagenase 3): 1.3 nM
- IC50 [1]: > 10000 nM
- IC50 [2]: > 10000 nM
- IC50 (Interstitial collagenase): > 10000 nM
- IC50 (Stromelysin-2): 3200 nM
- IC50 (Neutrophil collagenase): 2400 nM
